Results gathered from unrelated publications.
Each line is one published result; the experiments were not run side by side.
Target: Serine/threonine-protein kinase SIK3 (SIK3, Homo sapiens, UniProt Q9Y2K2)

SMILES	assay	setting	remaining binding [%]
O=C(c1ccc(Nc2nccc(-c3cc4ccccc4s3)n2)cc1)N1CCC(N2CCCC2)CC1	binding, competition with immobilised ligand	1 µM	65
CCCCN(CCCC)C(=O)CN1C[C@H](c2cc(OC)c3c(c2)OCO3)[C@@H](C(=O)O)[C@@H]1CC(C)(C)CCC	cell-free assay, competition with immobilised ligand	1 µM	60.5
N[C@@H]1CCN(c2nccc(-c3cnn4ncccc34)n2)C1	binding	1 µM	100
CCS(=O)(=O)c1cc2cc(C[C@](O)(CC(C)(C)c3ccc(F)cc3C(N)=O)C(F)(F)F)[nH]c2cn1	cell-free assay, competition with immobilised ligand	1 µM	85
FC(F)(F)Oc1cccc(-c2cnc3ccc(-c4ccncc4)nn23)c1	cell-free assay, competition with immobilised ligand	5 µM	66
C[C@H](c1ccc(F)cc1)N(Cc1cccc(C(=O)O)c1)C(=O)c1cnc2ccccc2c1	cell-free assay, competition with immobilised ligand	1 µM	80
O=C(NCCCN1CCOCC1)c1ccc(Nc2ncc(Cl)c(-c3ccc(Cl)s3)n2)cc1	binding, competition with immobilised ligand	1 µM	97
F[C@@H]1CCN(c2nccc(-c3cnn4ncccc34)n2)C1	binding	1 µM	74
Cc1cc(C)c(-n2ccn3nc(-c4cccnc4)cc23)cc1NC(=O)c1cc(C#N)cc(S(F)(F)(F)(F)F)c1	cell-free assay, competition with immobilised ligand	0.1 µM	75.3
CN(C)c1nccc(-c2cnn3ncccc23)n1	binding	1 µM	99
Nc1ncc2c(n1)-c1c([nH]c3ccc(C#CC4CC4)cc13)CCCC2	binding, competition with immobilised ligand	1 µM	100
COc1ccnn2ncc(-c3ccnc(N(C)C)n3)c12	binding	1 µM	78
COc1ncc2cc3ccccc3nc2c1C#N	cell-free assay, competition with immobilised ligand	5 µM	88
COc1cnc(Nc2cccc(S(N)(=O)=O)c2)nc1N1CCN(c2ccccc2)CC1	binding, competition with immobilised ligand	1 µM	84
O=C(c1ccc(Nc2ncc(Cl)c(-c3ccc(Cl)s3)n2)cc1)N1CCC(N2CCCC2)CC1	binding, competition with immobilised ligand	1 µM	84
O=C(NCC1CCOCC1)c1n[nH]cc1NC(=O)c1c(F)cccc1F	binding, competition with immobilised ligand	1 µM	88
CN(CCCC(F)(F)F)c1nccc(-c2cnn3ncccc23)n1	binding	1 µM	100
CN(C)C(=O)Cn1cc(-c2nc(C3(c4ccc(-c5cnc(N)nc5)cc4)CC3)no2)cn1	cell-free assay, competition with immobilised ligand	1 µM	100
C[C@@H]1CCN(c2nccc(-c3cnn4ncccc34)n2)C1	binding	1 µM	31
O=C(Nc1ccc(Oc2ccc(F)cc2)cc1)N1CCc2ncccc2[C@H]1c1ccc(F)cc1	cell-free assay, competition with immobilised ligand	1 µM	100
